# Screens: PubChem, several laboratories
# PHOSPHO1 inh = PubChem AID 1565; Phosphoethanolamine/phosphocholine phosphatase (Homo sapiens), Q8TCT1; recombinant PHOSPHO1, absorbance phosphatase assay; inhibition, % at 13.3 µM; 290,000 compounds, 1.1% hits; in the data active = inhibition above about 60%
# Target sequence (Q8TCT1 whole entry, looked up): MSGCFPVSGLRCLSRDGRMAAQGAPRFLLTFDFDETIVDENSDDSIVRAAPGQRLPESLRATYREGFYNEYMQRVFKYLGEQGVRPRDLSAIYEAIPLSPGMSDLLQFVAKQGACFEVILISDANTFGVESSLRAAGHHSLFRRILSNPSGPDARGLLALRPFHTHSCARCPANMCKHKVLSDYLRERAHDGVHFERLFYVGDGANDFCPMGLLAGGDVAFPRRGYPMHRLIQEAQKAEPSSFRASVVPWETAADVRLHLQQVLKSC
# VIM-2 inhibitor = VIM-2 metallo-beta-lactamase inhibitors, primary screen, biochemical, epi-absorbance readout, Pseudomonas aeruginosa enzyme | inhibition, % at 5.6 µM | 290,000 compounds, 0.89% hits | AID 1527, 2009 | purified VIM-2, nitrocefin hydrolysis, epi-absorbance fluorescence;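 active = inhibition above the mean of all tested compounds plus 3 SD, cutoff set per screening run, cut at about 7.5% in these data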;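 also: red hydrolysis product quenches plate fluorescence so inhibitors raise well fluorescence; 0% = enzyme with DMSO and 100% = DMSO without enzyme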
# SUMO HTRF inh = inhibitors of in vitro SUMOylation cascade, primary screen, biochemical, HTRF, uHTS | HTRF SUMOylation assay, SAE1/SAE2 + UBC9 | inhibition, % at 35 µM | 290,000 compounds, 0.36% hits; in the data active = inhibition above about 50%, passing the limit was not always enough
# IMP-1 inhibitor = IMP-1 metallo-beta-lactamase inhibitors, primary screen, biochemical, epi-absorbance readout, Pseudomonas aeruginosa enzyme. 290,000 compounds, 0.45% hits. metallo-beta-lactamase IMP-1 (Pseudomonas aeruginosa). purified IMP-1, nitrocefin hydrolysis, epi-absorbance fluorescence. inhibition, % at 5.6 µM;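 active = inhibition above the mean plus 3 SD of all compounds in the same screening run, cut at about 4.5% in these data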;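 also: 0% = IMP-1 with DMSO and 100% = DMSO wells lacking enzyme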
#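 System: purified IMP-1 / Input: IMP-1 dispensed at 0.2 nM / Medium: 50 mM HEPES pH 7.1, 50 µM ZnSO4, 0.05% Brij 35 / Timing: 15 min enzyme–compound preincubation, then 25 min nitrocefin reaction, 25 °C / Technique: plate fluorescence quenching by hydrolysis product, ex 480/em 530 nm / Repeats: singlicate testing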
# HCV core dimer = inhibitors of HCV core protein dimerization, primary screen, biochemical, TR-FRET, high-throughput | TR-FRET GST/Flag-core106 dimerization, 1536-well | inhibition, % at 5 µM | 300,000 compounds, 0.33% hits | AID 1899, 2009;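 active = inhibition above the mean of all tested compounds plus 3 SD, set per screening campaign, cut at about 45% in these data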
#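 test system = GST/Flag-tagged HCV core106 proteins | probe or stimulus = Eu donor and XL665 acceptor anti-tag antibodies | times = compound-protein-antibody incubation 4 h at 22.5 °C | signal = TR-FRET, excitation 340 nm, emission 617 and 671 nm | measure = percent inhibition of core106 dimerization signal | controls = wells lacking GST-core106 and wells with excess unlabelled core106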
# HCV NS3 hel inh = inhibitors of HCV NS3 helicase, primary screen, biochemical, Cy5 molecular beacon fluorescence | 290,000 compounds, 0.56% hits | NS3 helicase DNA unwinding | inhibition, % at 10.9 µM;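 active = inhibition above the mean of all tested compounds plus 3 SD, set per campaign, cut at about 35% in these data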;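 also: 0% = DMSO wells and 100% = thioflavine S control wells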
#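 Test system: hepatitis C virus NS3 helicase domain fragment enzyme. Also added: annealed dual-labelled DNA beacon duplex, ATP-started. Timing: 60 min unwinding reaction at 25 °C after ATP addition. Technique: Cy5 fluorescence. Measure: % inhibition of unwinding.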
# VIM-2 inh confirm = P. aeruginosa VIM-2 enzyme inhibition – biochemical, epi-absorbance, HTS, confirmation. shares compounds with IMP-1 inhibitor. 200 compounds, 73% hits. purified VIM-2 enzyme, nitrocefin absorbance. inhibition, % at 5.6 µM; in the data active = inhibition above about 8%;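 also: 0% = enzyme with vehicle and 100% = no enzyme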
# TEM-1 counter = Serine beta-lactamase TEM-1 inhibition, biochemical epi-absorbance counter-screen for IMP-1/VIM-2 inhibitor program; inhibition, % at 5.6 µM; AID 2184, 2009; TEM-1 beta-lactamase, nitrocefin absorbance inhibition; 200 compounds, 50% hits; shares compounds with IMP-1 inhibitor; in the data active = inhibition above about 0.66%
# Target sequence (P62593 whole entry, looked up): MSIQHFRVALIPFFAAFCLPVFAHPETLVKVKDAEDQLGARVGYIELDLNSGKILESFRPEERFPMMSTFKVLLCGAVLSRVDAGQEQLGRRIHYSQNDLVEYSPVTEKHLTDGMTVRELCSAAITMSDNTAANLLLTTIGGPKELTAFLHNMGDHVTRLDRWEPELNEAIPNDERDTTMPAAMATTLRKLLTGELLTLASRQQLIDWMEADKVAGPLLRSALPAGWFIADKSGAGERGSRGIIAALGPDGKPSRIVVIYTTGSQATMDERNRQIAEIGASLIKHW
# IMP-1 confirm = IMP-1 metallo-beta-lactamase inhibitors, confirmation, biochemical, epi-absorbance, hits shared with VIM-2 screen; shares compounds with IMP-1 inhibitor; purified IMP-1 enzyme, absorbance substrate hydrolysis; inhibition, % at 5.6 µM; 200 compounds, 60% hits; AID 2189, 2009; in the data active = inhibition above about 4.9%;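 also: 0% = enzyme with vehicle and 100% = vehicle without enzyme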
# * marks the source's active call; other numbers are inactive results; · = no result shown; + = active, no number. Shown are actives, neighbours in structure and some others; about 3.1% of the full set was active somewhere.
SMILES,PHOSPHO1 inh,VIM-2 inhibitor,SUMO HTRF inh,IMP-1 inhibitor,HCV core dimer,HCV NS3 hel inh,VIM-2 inh confirm,TEM-1 counter,IMP-1 confirm
CN(/N=C/c1ccc(-c2ccc([N+](=O)[O-])cc2)o1)c1ccccc1,24,26*,30,30*,55*,-13,17*,27*,16*
CCN(CC)c1ccc2cc(C(=O)NCc3ccc(F)cc3)c(=N)oc2c1,47,8,-7,21*,1,-21,17*,26*,13*
N#Cc1ccccc1OCC(=O)Nc1ccccc1C(=O)NC1CC1,·,·,·,·,1,·,·,·,·
COCCC(=O)N1CCC(Oc2ccc(C(=O)N3C[C@H]4CC[C@H]3C4)cc2)CC1,8,-3,5,-2,-3,-4,·,·,·
CCOC(=O)/C(=C\C=C1/Sc2ccccc2N1CC)C(C)=O,-15,8.5*,-9,7.8*,-14,14,7,0.7*,4
COC(=O)Cc1ccc(NC(=O)c2ccc3c(c2)C(=O)N(Cc2ccco2)C3=O)cc1,18,0,19,-1,12,18,·,·,·
O=C(c1ccccc1)c1c2c(cc3sc4ccccc4[n+]13)-c1cccc3cccc-2c13,0,16*,50,10*,0,-77,11*,-3,-1
N=C1/C(=C\c2coc3ccc(O)cc3c2=O)C(=O)N=C2SC=CN12,38,9.9*,32,11*,8,16,17*,8.0*,14*
CC(C)C(=O)Nc1nnc(SCC(=O)NCC2CCCO2)s1 (stereo unspecified),15,1,-9,-1,0,9,·,·,·
CN(C)/C=C1\C=C2C(=O)c3ccccc3N2C1=O,-12,20*,11,21*,-10,3,134*,+,119*
CCN(CC)CCOC(=O)c1ccc(N/C=C(/C#N)c2nc(-c3cc4ccccc4oc3=O)cs2)cc1,28,42*,55*,13*,·,-4,52*,-5,11*
Cc1ccc(OCC(=O)Nc2ccccc2[N+](=O)[O-])c(Br)c1,30,1,-2,-1,7,0,·,·,·
COc1ccc(Cl)cc1Nc1nnc(-c2ccncc2)s1,29,8.7*,0,19*,0,0,3,-1,12*
CCC(C)Nc1nc(Cl)nc(N(C#N)CN2C(=O)c3ccccc3S2(=O)=O)n1 (stereo unspecified),24,13*,6,18*,9,27,0,-5,-1
CSCCC(N=C(NS(=O)(=O)c1ccc(C)cc1)c1ccccc1)C(=O)O (stereo unspecified),24,-1,15,-3,0,1,·,·,·
CCn1c(=S)sc2c(=O)n(CC(=O)Nc3ccccc3C(F)(F)F)c(C)nc21,22,21*,-5,41*,-1,-6,19*,0,24*
Cc1ccc2c(c1)c(/C=C/c1cc[n+](C)cc1)c(C)n2C,5,26*,20,8.4*,·,-18,31*,-2,3
O=C(CSc1nnc(-c2ccco2)o1)NC(=O)C1COc2ccccc2O1 (stereo unspecified),19,0,12,0,-4,-2,·,·,·
CC(=O)c1ccc(C(=O)Nc2sc3c(c2C(N)=O)CCN(Cc2ccccc2)C3)cc1,-6,8.8*,-15,5.5*,-2,-3,5,5.7*,3
O=C1C2C(c3ccccc3)C=CC(c3ccccc3)C2C(=O)N1c1ccncc1 (stereo unspecified),28,25*,-4,65*,10,10,11*,-1,29*
CCN(CC)c1ccc2cc(-c3nnc(-c4ccccc4)o3)c(=O)oc2c1,-3,8.4*,27,8.3*,-2,2,33*,43*,26*
O=C1c2cccc(OCC(=O)N3CCCc4ccccc43)c2CCN1Cc1cccnc1,-2,-3,8,-3,0,-4,·,·,·
CC(=O)c1ccc2c(c1)C1C=CCC1C(c1ccncc1)N2 (stereo unspecified),48,-3,15,-1,3,17,·,·,·
Cc1ccc(N=Cc2sc(O)c3ccccc23)cc1,26,8.4*,-2,24*,-23,19,14*,-2,1
Cc1cccc(N2Cc3ccc(Br)cc3C2)c1,·,·,·,·,22,·,·,·,·
SMILES,PHOSPHO1 inh,VIM-2 inhibitor,SUMO HTRF inh,IMP-1 inhibitor,HCV core dimer,HCV NS3 hel inh,VIM-2 inh confirm,TEM-1 counter,IMP-1 confirm
CC(=O)Nc1ccc(N2C(=O)c3cccc4c(O)ccc(c34)C2=O)cc1,38,40*,37,34*,-7,8,30*,34*,28*
CCc1ccc(C(=O)NNC(=O)c2cccc(N3C(=O)CCC3=O)c2)cc1,·,·,·,·,4,·,·,·,·
Cc1ccc2c(c1)N(CC(=O)NCCC1=CCCCC1)C(=O)c1cccnc1O2,18,-1,0,1,2,-8,·,·,·
Cc1ccccc1-n1cc(CNC(=O)CCc2nnc(CCc3ccccc3)o2)cn1,48,-3,-3,-3,4,-8,·,·,·
Cc1cc(C)n2nc3nc4c(cc3c2n1)CCCC4,98*,11*,36,5.0*,6,11,15*,-1,-1
Cn1cc(/C=C/c2cc[n+](C)cc2)c2cc(Cl)ccc21,-6,13*,15,5.8*,-23,-15,22*,2.8*,4
CCCCC(Sc1nc(N)c(NC(=O)c2ccco2)c(=O)[nH]1)C(=O)O (stereo unspecified),-9,12*,14,12*,-11,10,25*,1.7*,36*
Cc1cc(-c2ccccc2)n2nc(N)nc2n1,15,4,16,0,-1,5,·,·,·
O=C(NCC1CCCO1)c1ccc(NC(=O)c2cccc([N+](=O)[O-])c2)cc1 (stereo unspecified),24,-2,2,-2,-4,9,·,·,·
Cc1ccc(CNC(=O)c2cc3c(=O)n(C)c4ccccc4c3n2C)cc1,-30,0,12,-3,1,11,·,·,·
